# Source: ChEMBL document CHEMBL1938301, “Cyclohexane 1,3-diones and their inhibition of mutant SOD1-dependent protein aggregation and toxicity in PC12 cells” (Bioorg Med Chem, 2012)
# Activity calls are given as the source filed them.
# Tests used:
# [1] = (§1) Inhibition of SOD1 G93A mutant protein aggregation-mediated cytotoxicity in rat PC12 cells expressing yellow fluorescent protein assessed as increase in cell viability; assay type: cell-based; conditions: PC-12
# PC-12 [2] = assay: Inhibition of SOD1 G93A mutant protein aggregation-mediated cytotoxicity in rat PC12 cells expressing yellow fluorescent protein assessed as increase in cell viability relative to radicicol; assay type: cell-based; set-up: concentration or dose not given beside the values
# Summary of the method: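 PC12 cells expressing G93A SOD1-YFP; MG132 proteasome inhibition induces cytotoxic mutant SOD1 aggregates. Cell survival measured as protection read-out; efficacy expressed relative to radicicol positive control.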
# PC-12 [3] = assay: Cytoprotective activity against MG132-induced cytotoxicity in rat PC12 cells assessed as cell viability at 100 uM pre-treated for 24 hrs before MG132-induction measured after 48 hrs by Calcein-AM-based fluorimetry; assay type: functional
# HEK293 = assay: Cytoprotective activity against MG132-induced cytotoxicity in human HEK293 cells assessed as cell viability at 100 uM pre-treated for 24 hrs before MG132-induction measured after 48 hrs by Calcein-AM-based fluorimetry; assay type: functional
# SH-SY5Y = assay: Cytoprotective activity against MG132-induced cytotoxicity in human SH-SY5Y cells assessed as cell viability at 100 uM pre-treated for 24 hrs before MG132-induction measured after 48 hrs by Calcein-AM-based fluorimetry; assay type: functional
# Cerebral cortex neuron = assay: Cytoprotective activity against MG132-induced cytotoxicity in rat primary cortical neurons cells assessed as cell viability at 100 uM pre-treated for 24 hrs before MG132-induction measured after 48 hrs by Calcein-AM-based fluorimetry; assay type: functional
# Summary of the method: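 Neurons from E18 rat cortex (Sprague-Dawley or Fischer 344), papain-dissociated, plated at 20,000 cells/well on poly-D-lysine, cultured 5 days in Neurobasal/B27 (~90% neurons). Six-point series from 100 μM top in roughly one-third steps, 24 h pre-incubation, then MG132 100 nM final. Viability read 48 h later by Calcein-AM (1 μM, 20 min, RT) fluorescence. Active if ≥5 SD above MG132 controls.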
# HeLa = assay: Cytoprotective activity against MG132-induced cytotoxicity in human HeLa cells assessed as cell viability at 100 uM pre-treated for 24 hrs before MG132-induction measured after 48 hrs by Calcein-AM-based fluorimetry; assay type: functional
# PC-12 [4] = assay: as §1; assay type: cell-based
Structure (SMILES),EC50 [1] [µM],Efficacy (PC-12 [2]) [%],other results
O=C1CC(=O)CC(COc2cc(C(F)(F)F)cc(C(F)(F)F)c2)C1,0.7,100,–
CCc1ccccc1C1CC(=O)CC(=O)C1,3.16,100,–
O=C1CC(=O)CC(Cc2ccccc2)C1,1.82,100,–
Cc1cc(C)cc(CC2CC(=O)CC(=O)C2)c1,0.9,100,–
CC(C)c1cccc(C2CC(=O)CC(=O)C2)c1,1.58,100,–
CC1(COc2ccccc2)CC(=O)CC(=O)C1,6.28,100,–
O=C1CC(=O)N(CCc2ccccc2)C(=O)N1CCc1ccccc1,–,100,Activity (PC-12 [3]): Active; Activity (HEK293): Active; Activity (SH-SY5Y): Active; Activity (Cerebral cortex neuron): Active; Activity (HeLa): Active
CC(C)c1ccc(C2CC(=O)CC(=O)C2)cc1,4.09,100,–
CCOc1ccc(C2CC(=O)CC(=O)C2)c(OCC)c1,1.49,100,–
CC(C)(C)OC(=O)N1CCN(c2ccc(C3CC(=O)CC(=O)C3)cc2)CC1,8.29,100,–
O=C1CC(=O)CC(c2c(Cl)cccc2Cl)C1,24.3,100,–
O=C1CC(=O)CC(c2cc(-c3ccccc3)cc(C(F)(F)F)c2)C1,0.73,100,–
O=C1CC(=O)CC(CC(c2ccccc2)c2ccccc2)C1,3.43,100,–
O=C1CC(=O)CC(c2cc(-c3ccc(F)cc3)cc(-c3ccc(F)cc3)c2)C1,3.07,100,–
Cc1ccccc1C1CC(=O)CC(=O)C1,3.39,100,–
O=C1CC(=O)CC(c2cccc(C(F)(F)F)c2)C1,3.33,100,–
O=C1CC(=O)CC(c2ccccc2F)C1,> 32,100,–
CC1(COc2cc(C(F)(F)F)cc(C(F)(F)F)c2)CC(=O)CC(=O)C1,0.7,100,–
Cc1cccc(C)c1C1CC(=O)CC(=O)C1,2.7,100,–
Cc1cc(C)c(C2CC(=O)CC(=O)C2)c(C)c1,> 32,100,–
CCn1c2ccccc2c2cc(C3CC(=O)CC(=O)C3)ccc21,3.09,100,–
O=C1CC(=O)CC(c2ccc(OCc3ccccc3)cc2)C1,> 32,100,–
CSc1ccc(C2CC(=O)CC(=O)C2)cc1,> 32,100,–
O=C1CC(=O)CC(c2cccc(-c3cc(C(F)(F)F)cc(C(F)(F)F)c3)c2)C1,2.15,100,–

Structure (SMILES),EC50 [1] [µM],Efficacy (PC-12 [2]) [%],other results
O=C1CC(=O)CC(c2cc(F)cc(F)c2)C1,8.2,100,–
O=C1CC(=O)CC(c2cccc(-c3ccccc3)c2)C1,1.23,100,–
O=C1CC(=O)CC(c2cccc(Cl)c2)C1,6.52,100,–
O=C1CC(=O)CC(c2cc(-c3cccc(Cl)c3)cc(C(F)(F)F)c2)C1,1.56,100,–
O=C1CC(=O)CC(c2ccccc2C(F)(F)F)C1,3.2,100,–
Cc1cc(C)cc(C2CC(=O)CC(=O)C2)c1,2.4,100,–
O=C1CC(=O)CC(c2ccc(C(F)(F)F)cc2)C1,8.3,100,–
O=c1cc(COc2cc(Cl)cc(Cl)c2)[nH][nH]1,–,–,Activity (PC-12 [3]): Active; Activity (HEK293): Active; Activity (SH-SY5Y): Active; Activity (Cerebral cortex neuron): Active; Activity (HeLa): Active
O=C1CC(=O)CC(c2cccc(-c3cc(F)cc(F)c3)c2)C1,1.24,100,–
CCCc1ccc(C2CC(=O)CC(=O)C2)cc1,2.22,100,–
O=C1CC(=O)CC(c2c(Cl)cc(Cl)cc2Cl)C1,7.01,100,–
CCCCCc1ccc(C2CC(=O)CC(=O)C2)cc1,2.01,100,–
CC(C)(C)c1ccc(C2CC(=O)CC(=O)C2)cc1,9.93,100,–
O=C1CC(=O)CC(c2ccc(Oc3ccc(F)cc3)cc2)C1,2.37,100,–
CCCCc1ccc(C2CC(=O)CC(=O)C2)cc1,2.71,100,–
O=C1CC(=O)CC(c2ccc(F)cc2F)C1,> 32,100,–
O=C1CC(=O)CC(c2ccccc2Br)C1,> 32,100,–
O=C1CC(=O)CC(c2cccc(Br)c2)C1,28.7,100,–
Cc1cccc(C2CC(=O)CC(=O)C2)c1,4.81,100,–
O=C1CC(=O)CC(c2cccc(-c3ccc(Cl)cc3)c2)C1,3.51,100,–
CC(c1ccccc1)C1CC(=O)CC(=O)C1 (racemic),5.85,100,–
O=C1CC(=O)CC(c2ccc(OCCCc3ccccc3)cc2)C1,1.3,100,–
CC(Oc1cc(Cl)cc(Cl)c1)C1CC(=O)CC(=O)C1 (racemic),1.41,100,–
CCc1ccc(C2CC(=O)CC(=O)C2)cc1,2.22,100,–

Structure (SMILES),EC50 [1] [µM],Efficacy (PC-12 [2]) [%],other results
O=C1CC(=O)CC(COc2ccccc2)C1,> 32,100,–
O=C1CC(=O)CC(c2cc(Cl)cc(Cl)c2)C1,2.35,100,–
O=C1CC(=O)CC(c2cc(-c3ccccc3)cc(-c3ccccc3)c2)C1,2.53,100,–
O=C1CC(=O)CC(c2ccc3ccccc3c2)C1,6.21,100,–
O=C1CC(=O)CC(c2cccc(Oc3cc(Cl)cc(Cl)c3)c2)C1,6.66,100,–
C[C@@H]1C[C@H]2O[C@@H]2/C=C\C=C\C(=O)Cc2c(Cl)c(O)cc(O)c2C(=O)O1,–,–,Efficacy (PC-12 [4]): 85%
O=C1CC(=O)CC(c2cc(Cl)cc(-c3ccccc3)c2)C1,1.1,100,–
O=C1CC(=O)CC(c2ccccc2Oc2ccc(F)cc2)C1,1.16,100,–
O=C1CC(=O)CC([C@@H]2C[C@H]2c2ccccc2)C1,2.65,100,–
COc1cc(OC)cc(C2CC(=O)CC(=O)C2)c1,5.2,100,–
O=C1CC(=O)CC(c2cccc(OC(F)(F)F)c2)C1,2.04,100,–
O=C1CC(=O)CC(c2ccccc2Cl)C1,> 32,100,–
O=C1CC(=O)CC(c2ccc(Oc3ccc(Cl)cc3)cc2)C1,2.88,100,–
O=C1CC(=O)CC(c2ccc(Oc3cccc(Cl)c3)cc2)C1,3.6,100,–
O=C1CC(=O)CC(c2cccc(Oc3ccc(Cl)cc3)c2)C1,2.18,100,–
O=C1CC(=O)CC(c2ccc(Cl)cc2Cl)C1,4.57,100,–
O=C1CC(=O)CC(c2ccc(OCCOc3ccccc3)cc2)C1,1.56,100,–
Cc1cccc(C2CC(=O)CC(=O)C2)c1C,2.39,100,–
O=C1CC(=O)CC(c2ccc(C(F)(F)F)cc2C(F)(F)F)C1,2.56,100,–
O=C1CC(=O)CC(c2ccoc2)C1,> 32,100,–
O=C1CC(=O)CC(c2ccc(-c3cccc(Cl)c3)o2)C1,2.71,100,–
O=C1CC(=O)CC(c2c(F)cccc2F)C1,> 32,100,–
CCOc1cccc(C2CC(=O)CC(=O)C2)c1OCC,3.99,100,–
O=C1CC(=O)CC([C@@H]2C[C@H]2c2cc(C(F)(F)F)cc(C(F)(F)F)c2)C1 (racemic),0.7,100,–
